Screening data (PubChem BioAssay)
AHR activator – AHR activators, primary screen, cell-based, luminescence, luciferase reporter, human | Aryl hydrocarbon receptor (Homo sapiens), P35869 | AHR-responsive luciferase reporter cells | activation, % at 5 µM | actives 2.5% (n = 320,000) | AID 2796, 2010; in the data active = activation above about 47%;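 note: 0% = vehicle wells and 100% = reference agonist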
STAT3 act – IL-6 driven STAT3 reporter potentiators, primary screen, U3A cells, luciferase, luminescence, MLSCN library; IL-6 STAT3-luciferase reporter; 100% = signal with IL-6 EC80 alone; activation (% of control), % at 5.6 µM; actives 0.91% (n = 190,000); AID 871, 2007;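 active = activation above the screen-wide mean of compound activation plus 3 SD, cut at about 130% in these data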;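 note: 0% = background luminescence of wells with medium and substrate only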
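System – human U3A cells carrying STAT3-luciferase construct · Probe or stimulus – Interleukin-6, 33 ng/mL · Schedule – compound 1 h, then IL-6 6 h at 37 °C · Signal – luminescence from STAT3-driven luciferase reporter · Evaluation – percent of IL-6-only median luminescence · Benchmarks – IL-6-only high control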
HSF1 inhib – HSF1 inhibitors in luciferase reporter cells, primary screen, cell-based, NIH3T3, luminescence; AID 2098, 2009; activity change, negative = inhibition, % at 7.5 µM (by protocol); actives 0.77% (n = 300,000); NIH3T3-HGL HSE-luciferase, MG132-induced, luminescence 8 h; active compounds read low;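 active = more than half of replicate wells show activity change below -50%, luminescence cut by over half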;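 note: luciferase reports HSF-1 transcriptional activity via heat shock element; 0% = median of DMSO wells and -100% = zero luminescence signal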
PERK inhibitor – block of dimerizer-induced PERK translation repression, primary screen, PERK inhibitor project, CHO PERK-DD cells, SEAP luminescence, HTS; actives 0.17% (n = 220,000); inhibition, % at 5.6 µM; AID 1416, 2008; CHO PERK-DD fusion, SEAP luminescence translation reporter;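 active = inhibition above the mean inhibition of all tested compounds plus 3 SD, set separately per screening campaign, cut at about 2.9% in these data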;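 note: PERK kinase domain activated by AP20187 dimerizer at 100 nM; 0% = DMSO with dimerizer and 100% = rapamycin at 8.4 µM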
Target sequence (Q9NZJ5 whole entry, looked up, the tested form may be a part): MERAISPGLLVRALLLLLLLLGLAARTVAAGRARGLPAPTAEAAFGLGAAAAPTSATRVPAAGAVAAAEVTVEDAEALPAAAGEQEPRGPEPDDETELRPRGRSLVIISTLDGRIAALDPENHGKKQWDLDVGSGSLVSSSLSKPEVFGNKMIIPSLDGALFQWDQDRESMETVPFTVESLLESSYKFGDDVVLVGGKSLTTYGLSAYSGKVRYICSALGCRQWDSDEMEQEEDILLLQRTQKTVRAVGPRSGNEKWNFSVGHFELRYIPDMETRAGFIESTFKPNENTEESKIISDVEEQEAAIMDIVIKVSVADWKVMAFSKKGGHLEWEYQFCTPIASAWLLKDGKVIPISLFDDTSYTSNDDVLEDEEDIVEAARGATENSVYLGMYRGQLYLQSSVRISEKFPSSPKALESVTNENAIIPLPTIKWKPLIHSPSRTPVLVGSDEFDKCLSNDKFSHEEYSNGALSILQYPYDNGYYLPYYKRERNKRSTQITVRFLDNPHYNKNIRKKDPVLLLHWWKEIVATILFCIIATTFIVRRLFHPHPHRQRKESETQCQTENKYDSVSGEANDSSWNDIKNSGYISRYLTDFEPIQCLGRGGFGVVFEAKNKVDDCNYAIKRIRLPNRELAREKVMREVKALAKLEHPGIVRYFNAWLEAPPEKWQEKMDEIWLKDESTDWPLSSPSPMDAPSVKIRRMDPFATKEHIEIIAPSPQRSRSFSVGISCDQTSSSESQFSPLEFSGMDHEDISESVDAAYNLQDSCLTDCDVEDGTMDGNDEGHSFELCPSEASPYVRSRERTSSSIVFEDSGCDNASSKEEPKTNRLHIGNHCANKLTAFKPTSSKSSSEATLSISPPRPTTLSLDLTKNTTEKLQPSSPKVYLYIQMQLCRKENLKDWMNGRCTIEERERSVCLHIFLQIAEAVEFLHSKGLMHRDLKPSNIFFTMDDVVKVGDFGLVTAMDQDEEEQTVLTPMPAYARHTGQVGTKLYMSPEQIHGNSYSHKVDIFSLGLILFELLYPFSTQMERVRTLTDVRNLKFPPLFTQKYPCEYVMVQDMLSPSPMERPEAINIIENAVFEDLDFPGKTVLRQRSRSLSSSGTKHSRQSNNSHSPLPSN
Hsp70 act – Hsp70 transcriptional activators, primary screen, cell-based, HeLa, Hsp70 promoter luciferase, luminescence, 10 µM; HeLa Hsp70 promoter luciferase reporter; scaled: vehicle 0, proteasome-inhibitor control 100%; activation, % at 10 µM; actives 0.04% (n = 200,000);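 active = activation above the mean across all tested compounds plus 3 SD, cutoff set per campaign, cut at about 5.5% in these data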;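 note: 100% = MG132 at 30 µM as the positive control and 0% = DMSO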
PolyA inh – polyadenylation inhibitors in yeast reporter cells, primary screen, luminescence, S. cerevisiae. S. cerevisiae SKY197-pL101 polyadenylation reporter, beta-gal luminescence; efflux-impaired pdr1/pdr3 knockout yeast; score 100 = 6 SD above DMSO. activity score, % at 12 µM. actives 0.02% (n = 300,000). AID 1875, 2009;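 active = lowest replicate activity score at least 50, where 100 means six control SD above control mean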;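 note: yeast exposed to compound for 9 h at 30 °C; higher score means more reporter readthrough which indicates perturbed polyadenylation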
* marks the source's active call; other numbers are inactive results; . = no result shown. Rows were chosen to be rich in hits. Some 3.6% of all compounds tested hit in one or more screens of this group.

SMILES	AHR activator	STAT3 act	HSF1 inhib	PERK inhibitor	Hsp70 act	PolyA inh
Cc1ccc(C(=O)Nn2cnc3scc(-c4cccs4)c3c2=O)c(O)c1	60*	108	24	0	0	-7
Cc1nc2ccccc2n1CC(=O)OCC(=O)NCc1ccccc1	4	101	-8	0	0	-3
Cc1ccc(CS(=O)(=O)Cc2ccc(C(=O)NCCCN3CC(C)CC(C)C3)o2)cc1 (stereo unspecified)	2	.	3	.	.	-6
CCN(CC)c1ccc(/C=N/NC(=S)NCc2ccc(OC)cc2)cc1	49*	106	22	0	0	-6
O=C(N/N=C/c1ccc(-c2ccccc2[N+](=O)[O-])o1)[C@H]1C[C@@H]1c1ccccc1	69*	108	25	0	0	18
Cc1cc(C(=O)Nc2ccc(Cl)cc2)on1	23	.	11	.	.	-15
Nc1cccc(NP(=O)(c2ccccc2)c2ccccc2)c1	-2	.	-1	0	.	10
Cc1cc(C(=O)COC(=O)c2ccccc2O)c(C)n1Cc1cccs1	2	14	-90*	0	-1	-9
N#Cc1nc(Cl)c(Cl)c(NN)c1Cl	12	.	2	1	.	-7
CCCCn1c(NC(=S)Nc2ccccc2)nc2ccccc21	66*	106	-1	0	0	-13
CCCCNC(=O)c1[nH]c(C)c(C(C)=O)c1C	67*	96	-1	1	0	-15
Cc1cnccc1CN(C)Cc1cn(C)nc1-c1cccc(Cl)c1	67*	106	3	-1	0	-5
COc1cccc(CCNC(=O)C2CCC(=O)N(C3CC3)C2)c1OC (stereo unspecified)	.	.	21	.	.	21
CCOc1ccccc1NC(=O)Nc1ccc(Cl)cc1	53*	88	-13	1	0	-24
COc1ccc(C(=O)Nc2ccc(O)c3ccccc23)cc1	39	.	7	.	.	-2
COc1ccc(OCc2cc(C(=O)N3CCCC(CO)C3)no2)c2ccccc12 (stereo unspecified)	50*	.	38	.	.	9
Cn1cc(CCNC(=O)C2CCC(=O)N(CCc3ccc(Cl)cc3)C2)cn1 (stereo unspecified)	7	.	-5	.	.	9
Nc1cccc2c1C(=O)N(c1ccccc1)C2=O	49*	.	6	.	.	24
Cc1ccc(NC(=O)C2C(=O)N(C)c3ccccc32)cc1 (stereo unspecified)	73*	112	-2	0	0	-16
COc1ccc(Cl)cc1S(=O)(=O)N(C)CC(=O)NCc1ccc2c(c1)OCO2	2	.	0	.	.	-1
CCOC(=O)c1c(S(=O)(=O)N2CCCCC2C)c(C)n(C)c1C (stereo unspecified)	2	.	-88*	.	.	-1
COc1ccccc1NC(=O)Nc1nc(CC(=O)Nc2ccc(F)c(F)c2)cs1	52*	.	3	.	.	0
Cc1ccc(Nc2nc(-c3cccnc3)nc3ccccc23)cc1	-8	.	-8	-2	.	-30
O=C(O)CCn1c(SCCOc2ccccc2F)nc2ccccc21	.	.	1	.	.	-4
COc1ccc2oc(C(=O)OCC(=O)N(C)C3CCCCC3)c(C)c2c1	-1	.	1	.	.	-12
SMILES	AHR activator	STAT3 act	HSF1 inhib	PERK inhibitor	Hsp70 act	PolyA inh
CCCCC1C(=O)N(c2ccccc2)N(c2ccccc2)C1=O	1	108	-9	0	0	-5
CCC1CCCCN1C(=O)CCC(=O)Nc1nnc(C(F)(F)F)s1 (stereo unspecified)	4	.	5	.	.	-12
Brc1ccc(N=Cc2ccccn2)cc1	55*	94	6	-1	0	20
c1ccc(-c2cc(-c3nnco3)c3ccccc3n2)nc1	62*	84	2	2	0	-19
CN(C)c1ccc(C(=S)Nc2ccccc2)cc1	18	53	-82*	1	0	-13
COc1cccc(/C=N/Nc2nc(Nc3ccc([N+](=O)[O-])cc3)nc(N3CCCC3)n2)c1O	47*	91	-20	0	1	-56
COc1ccc(-c2cc(=O)c3cc(OC)c(OC)cc3[nH]2)cc1	62*	104	1	0	0	-23
COC(=O)Cc1ccc(NC(=S)NNC(=O)C2CC2)cc1	4	.	-10	3.6*	.	-25
O=C(NC(=S)Nc1cccc(Cl)c1Cl)C1CC1	52*	.	4	.	.	-18
Cc1cc(C)c2c(c1)/C(=N/NS(=O)(=O)c1ccccc1)CCC2	3	105	-5	-1	0	-1
CCCn1cc(SCC(=O)Nc2ccc3c(c2)OCO3)c2ccccc21	73*	98	5	0	0	-11
Cc1cccc2sc(NC(=O)c3ccc(Cl)s3)nc12	48*	110	11	0	0	0
COc1cccc2c1OCC(CN1CCN(CCC(C)C)C(CCO)C1)=C2 (stereo unspecified)	0	104	-10	0	0	4
Cc1ccc(CSc2nnc(-c3cccnc3)n2N)cc1	1	108	-5	1	0	4
O=C(COc1cccc(C(F)(F)F)c1)NCC(c1ccco1)N1CCCCC1 (stereo unspecified)	1	.	-2	.	.	1
CCn1c(=O)c2cc(C(=O)NCCOC)sc2c2ccccc21	6	.	-3	.	.	6
O=C(NNC(=O)c1cc(Cl)ccc1O)c1cccc(S(=O)(=O)N2CCOCC2)c1	5	.	4	.	.	4
Nc1cc(-c2ccccc2)ccc1O	22	102	5	0	0	-14
COc1cc(/C=N/NC(=O)C(Cc2c[nH]c3ccccc23)NC(=O)OCC(C)C)cc([N+](=O)[O-])c1OCc1ccccc1 (stereo unspecified)	64*	98	-4	0	0	0
O=c1c2oc3ccccc3c2[nH]c(=S)n1-c1ccc(F)cc1	57*	105	-3	1	0	6
COc1ccc(C(=O)NCCc2nnc3ccc(SCC(=O)Nc4ccccc4)nn23)cc1	1	.	-6	.	.	-8
CCC(=O)O[C@]1(C(=O)SCF)[C@H](C)C[C@H]2[C@@H]3C[C@H](F)C4=CC(=O)C=C[C@]4(C)[C@@]3(F)[C@@H](O)C[C@@]21C	18	.	-53*	.	.	-7
COc1ccc(-c2oc3cccnc3c2/C=C/c2ccc(OC)c(OC)c2)cc1	47*	.	24	.	.	-6
C(=N\Nc1nc2ccccc2[nH]1)/c1c[nH]c2ccccc12	108*	112	244	0	0	2
